Data on four compounds can be found in article PMC3504124 (Journal of the American Chemical Society, 2012).

In experiment [1] the target is T1, SETD2 (Homo sapiens, UniProt Q9BYW2).
T1 sequence (Q9BYW2 1347-1711): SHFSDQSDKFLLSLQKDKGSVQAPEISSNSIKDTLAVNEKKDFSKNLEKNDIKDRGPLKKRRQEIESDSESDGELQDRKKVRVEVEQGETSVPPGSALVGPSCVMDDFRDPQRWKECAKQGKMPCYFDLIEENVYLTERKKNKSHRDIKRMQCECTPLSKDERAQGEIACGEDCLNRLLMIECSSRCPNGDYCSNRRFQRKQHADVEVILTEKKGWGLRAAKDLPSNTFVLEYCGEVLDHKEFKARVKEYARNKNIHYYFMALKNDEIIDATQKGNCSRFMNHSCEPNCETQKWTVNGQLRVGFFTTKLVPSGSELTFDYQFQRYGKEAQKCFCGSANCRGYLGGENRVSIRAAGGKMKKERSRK
The experiment in a line: Filter-paper methylation assay with [3H-Me]-SAM, IC50 against SETD2. Format: biochemical. As to conditions: for preference to SETD2 over other examined methyltransferases: panel of 15 human methyltransferases. The essentials: (§1)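 Radiometric filter-paper assay: the methyl group from [3H-Me]-SAM is transferred to a peptide substrate, the peptide is captured by filter binding, and radioactivity is counted by scintillation. For SETD2, both SAM and peptide were below their Km. IC50 was obtained by fitting percent inhibition against inhibitor concentration.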

Another experiment concerns the target T2, SET7/9 (Homo sapiens, UniProt Q8WTS6).
T2 sequence (Q8WTS6 1-366): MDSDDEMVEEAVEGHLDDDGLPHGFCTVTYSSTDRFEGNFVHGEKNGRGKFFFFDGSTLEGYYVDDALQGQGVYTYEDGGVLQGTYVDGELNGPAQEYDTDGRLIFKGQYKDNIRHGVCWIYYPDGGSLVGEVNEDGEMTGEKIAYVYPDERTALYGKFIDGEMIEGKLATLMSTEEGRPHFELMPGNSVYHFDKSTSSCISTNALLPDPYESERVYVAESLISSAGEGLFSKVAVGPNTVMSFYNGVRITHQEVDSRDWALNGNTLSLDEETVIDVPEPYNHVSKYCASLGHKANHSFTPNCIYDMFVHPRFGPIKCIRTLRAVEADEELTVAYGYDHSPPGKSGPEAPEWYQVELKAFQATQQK
As to the kind of experiment: Filter-paper methylation assay, IC50 against SET7/9. Format: biochemical. Summed up: as §1

Another experiment deals with T3, CARM1 (Homo sapiens, UniProt Q86X55).
T3 sequence (Q86X55 19-608): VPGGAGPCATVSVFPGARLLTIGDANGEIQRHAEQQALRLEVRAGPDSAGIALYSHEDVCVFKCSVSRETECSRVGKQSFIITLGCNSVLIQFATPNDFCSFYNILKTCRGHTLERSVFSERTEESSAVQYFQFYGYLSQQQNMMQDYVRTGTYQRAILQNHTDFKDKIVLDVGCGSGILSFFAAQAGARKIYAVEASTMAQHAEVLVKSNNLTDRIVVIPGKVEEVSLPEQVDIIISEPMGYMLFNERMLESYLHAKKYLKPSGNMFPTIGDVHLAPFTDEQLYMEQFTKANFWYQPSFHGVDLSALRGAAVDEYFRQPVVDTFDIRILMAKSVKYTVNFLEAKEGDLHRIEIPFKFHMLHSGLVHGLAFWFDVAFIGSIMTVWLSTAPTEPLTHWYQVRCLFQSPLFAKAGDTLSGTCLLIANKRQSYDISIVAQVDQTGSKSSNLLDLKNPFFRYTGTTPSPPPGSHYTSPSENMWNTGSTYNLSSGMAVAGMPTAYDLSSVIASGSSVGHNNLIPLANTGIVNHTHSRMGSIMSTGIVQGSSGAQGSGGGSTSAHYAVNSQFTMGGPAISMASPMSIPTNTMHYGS
As to the kind of experiment: Filter-paper methylation assay, IC50 against CARM1. As to conditions: read-out: IC50 for CARM1. The experiment is classed as biochemical.

A further experiment deals with PRMT1 (Homo sapiens, UniProt Q99873). As to the kind of experiment: Filter-paper methylation assay, IC50 against PRMT1. Format: biochemical. As to conditions: read-out: IC50 for PRMT1. The essentials:
as §1

The target in a further experiment is T4, SET8 (Homo sapiens, UniProt Q9NQR1).
T4 sequence (Q9NQR1 232-393 limits assumed): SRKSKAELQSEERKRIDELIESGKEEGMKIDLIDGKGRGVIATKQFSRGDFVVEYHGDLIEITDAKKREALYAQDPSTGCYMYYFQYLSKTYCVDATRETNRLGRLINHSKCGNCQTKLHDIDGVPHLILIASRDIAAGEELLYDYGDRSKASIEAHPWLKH
The experiment in a line: Filter-paper methylation assay, IC50 against SET8. The experiment is classed as biochemical. Conditions: read-out: IC50 for SET8. The essentials: as §1

The next experiment addresses T5, G9a (Homo sapiens, UniProt Q96KQ7).
T5 sequence (Q96KQ7 913-1193): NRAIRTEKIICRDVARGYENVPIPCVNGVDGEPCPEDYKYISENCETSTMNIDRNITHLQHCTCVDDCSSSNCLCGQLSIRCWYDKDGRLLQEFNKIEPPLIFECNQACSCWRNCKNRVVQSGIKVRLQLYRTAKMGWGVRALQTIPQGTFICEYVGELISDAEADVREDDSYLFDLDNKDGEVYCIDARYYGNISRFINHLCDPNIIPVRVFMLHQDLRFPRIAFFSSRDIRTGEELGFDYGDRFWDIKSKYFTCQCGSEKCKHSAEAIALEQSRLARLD
As to the kind of experiment: Filter-paper methylation assay, IC50 against G9a. As to conditions: read-out: IC50 for G9a. The experiment is classed as biochemical.

A further experiment deals with T6, GLP (Homo sapiens, UniProt Q9H9B1).
T6 sequence (Q9H9B1 982-1266): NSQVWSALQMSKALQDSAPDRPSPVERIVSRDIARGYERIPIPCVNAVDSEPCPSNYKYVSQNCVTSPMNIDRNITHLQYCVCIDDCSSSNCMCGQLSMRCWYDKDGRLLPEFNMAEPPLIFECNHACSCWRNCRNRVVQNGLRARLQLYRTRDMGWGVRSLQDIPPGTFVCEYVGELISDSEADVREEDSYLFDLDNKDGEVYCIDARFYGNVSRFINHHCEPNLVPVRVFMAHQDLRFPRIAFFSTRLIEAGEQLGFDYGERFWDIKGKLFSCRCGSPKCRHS
As to the kind of experiment: Filter-paper methylation assay, IC50 against GLP. Format: biochemical. Conditions: read-out: IC50 for GLP. Summed up: as §1

Experiment [2] addresses T1, SETD2. The experiment in a line: Kinetics analysis of SETD2-catalyzed methylation. Format: biochemical.
For a further experiment, the system named is SUV39H2. As to the kind of experiment: Filter-paper methylation assay, potency against SUV39H2. Format: biochemical, human. Summed up:
as §1

For a further experiment, the system named is DOT1L. Conditions: read-out: in vitro IC50 on DOT1L; cited from earlier work.

A value given as a limit tells only on which side of the number the result lay.

PRMT1, sequence (Q99873 10-352 isoform Q99873-3): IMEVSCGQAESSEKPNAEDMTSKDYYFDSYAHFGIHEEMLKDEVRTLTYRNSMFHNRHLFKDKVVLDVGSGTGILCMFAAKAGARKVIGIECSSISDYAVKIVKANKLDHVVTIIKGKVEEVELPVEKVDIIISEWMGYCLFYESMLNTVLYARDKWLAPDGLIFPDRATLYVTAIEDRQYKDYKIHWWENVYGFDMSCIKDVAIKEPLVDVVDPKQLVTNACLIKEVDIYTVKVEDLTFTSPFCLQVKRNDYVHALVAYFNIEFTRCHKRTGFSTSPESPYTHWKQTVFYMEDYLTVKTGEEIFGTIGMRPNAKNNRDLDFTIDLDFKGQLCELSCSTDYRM

As for `CCCNC(CCC(N)C(=O)O)C[C@H]1O[C@@H](n2cnc3c(N)ncnc32)[C@H](O)[C@@H]1O` (stereo partly shown) [3c, N-propyl sinefungin], the “preference to SETD2 over other examined methyltransferases” value on SETD2 [1] is given as 2~200 fold. In addition, the IC50 on SET7/9 (read-out: IC50 for SET7/9) was 2200 ± 400 nM; on CARM1, 2960 ± 300 nM; at PRMT1 it was 9500 ± 400 nM; at SET8 it was over 100000 nM; at G9a, over 100000 nM; on GLP it was over 100000 nM. The IC50 at SETD2 [2] (read-out: calculated IC50 against SETD2, calculated from kinetic constants) was 600 nM. Further, the “enhancement of Kd by presence of SETD2's substrate” value at SETD2 [2] turned out to be 8 fold. On SETD2 [2] (factor by which binding of inhibitor or substrate affects binding of the other), this compound showed a β of 0.12 ± 0.01. Moreover, the Kd at SETD2 [2] (read-out: βKd to bind SETD2, presence of substrate) came out at 43 ± 4 nM. Moreover, the “mechanism of inhibition versus peptide substrate” value at SETD2 [2] (varied inhibitor, fixed SAM (0.8 μM)) is listed as “noncompetitive”. Also, the “mechanism of inhibition versus SAM cofactor” value on SETD2 [2] (varied inhibitor, fixed substrate (4 μM)) is recorded as “competitive”.
With `Nc1ncnc2c1ncn2[C@@H]1O[C@H](C[C@H](CC[C@H](N)C(=O)O)NCc2ccccc2)[C@@H](O)[C@H]1O` [3d, N-benzyl sinefungin], the “potency against SETD2 relative to sinefungin 2, 3a and 3b” value at SETD2 [1] (fold higher potency) was “more than 10 fold”. Further, the “preference to SETD2 over other examined methyltransferases” value at SETD2 [1] was 10~100 fold. In addition, the “drop in potency from 3c to 3d on SET7/9” value at SET7/9 is listed as 10~50 fold. For the same compound, in the experiment on SUV39H2, the “drop in potency from 3c to 3d on SUV39H2” value was 10~50 fold.
With `CC(C)N(CCCNC(=O)Nc1ccc(C(C)(C)C)cc1)C[C@H]1O[C@@H](n2ccc3c(N)ncnc32)[C@H](O)[C@@H]1O` [EPZ004777], in the experiment on DOT1L, the IC50 was […].
Regarding `C[S+](CC[C@H](N)C(=O)[O-])C[C@H]1O[C@@H](n2cnc3c(N)ncnc32)[C@H](O)[C@@H]1O` (stereo partly shown) [SAM, S-adenosylmethionine, reference compound], the Michaelis-Menten constant (Km) at SETD2 [2] (read-out: Km,SAM of SETD2, absence of Pr-SNF) is 1.21 ± 0.05 µM.

Usually Km stands for the concentration of substrate that gives half-maximal velocity.
